Results as given in ChEMBL document CHEMBL4842338, “System-oriented optimization of multi-target 2,6-diaminopurine derivatives: Easily accessible broad-spectrum antivirals active against flaviviruses, influenza virus and SARS-CoV-2” (Eur J Med Chem, 2021).
Activity calls are given as the source filed them. No cut-off for these calls is given here.

Tests used:
Influenza A virus [1] = experiment: (§1) Antiviral activity against Influenza A Puerto Rico/8/34/H1N1 infected in human A549 cells assessed as reduction in viral protein expression at 20 uM treated for 24 hrs post viral adsorption followed by staining with anti-Flu antibody observed at 24 hrs post infection by In-cell western assay; format: functional, organism-based; details: A/Puerto Rico/8/1934(H1N1)
[2] = Inhibition of full length ZIKA virus NS5 RNA dependent RNA polymerase incubated for 10 mins by picogreen staining based fluorescent analysis (Rvb= 1+/-0.2 uM)
Influenza A virus [3] = experiment: Antiviral activity against Influenza A Puerto Rico/8/34/H1N1 infected in human A549 cells assessed as reduction in viral protein expression at 20 uM treated for 2 to 6 hrs post infection and measured following infection of MDCK cells with supernatant for 24 hrs by time-of-addition assay; format: functional, organism-based; details: A/Puerto Rico/8/1934(H1N1), time 2-6 hrs
SARS-CoV-2 [4] = experiment: Antiviral activity against SARS-COV 2 infected in quadruplicate Vero E6 cells with DYRA supernatant assessed as reduction in viral replication at 0.8 uM; format: functional; details: Severe acute respiratory syndrome coronavirus 2, Vero C1008
Influenza A virus [5] = experiment: Antiviral activity against Influenza A Puerto Rico/8/34/H1N1 infected in human A549 cells assessed as inhibition of hemagglutinin expression at 20 uM pretreated for 2 hrs followed by infection of fresh cell monolayer of A549 cells with supernatant for 24 hrs by In-cell western assay; format: functional, organism-based; details: A/Puerto Rico/8/1934(H1N1)
How it was run: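 A549 cells infected with PR8 H1N1 and given 20 μM compound: 2 h before infection (PRE), 1 h during adsorption (DUR), or 24 h after adsorption (POST); supernatants used to infect fresh monolayers for 24 h; anti-HA in-cell western; RFU as % of untreated infected; 3 replicates from two experiments.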

CDK9/cyclin T1 = CDK9/cyclin T1 (Homo sapiens, UniProt P50750); experiment: Inhibition of human full length CDK9/ His-tagged cT1 assessed as residual activity at 5 uM using CDKtide as a substrate in the presence of BSA incubated for 10 mins by scintillation counting analysis relative to control; format: protein-complex assay; details: full length CDK9/His-tagged cyclin T1 complex, probe CDKtide, read-out: Activity
Sequence of CDK9/cyclin T1 (O60563 whole entry): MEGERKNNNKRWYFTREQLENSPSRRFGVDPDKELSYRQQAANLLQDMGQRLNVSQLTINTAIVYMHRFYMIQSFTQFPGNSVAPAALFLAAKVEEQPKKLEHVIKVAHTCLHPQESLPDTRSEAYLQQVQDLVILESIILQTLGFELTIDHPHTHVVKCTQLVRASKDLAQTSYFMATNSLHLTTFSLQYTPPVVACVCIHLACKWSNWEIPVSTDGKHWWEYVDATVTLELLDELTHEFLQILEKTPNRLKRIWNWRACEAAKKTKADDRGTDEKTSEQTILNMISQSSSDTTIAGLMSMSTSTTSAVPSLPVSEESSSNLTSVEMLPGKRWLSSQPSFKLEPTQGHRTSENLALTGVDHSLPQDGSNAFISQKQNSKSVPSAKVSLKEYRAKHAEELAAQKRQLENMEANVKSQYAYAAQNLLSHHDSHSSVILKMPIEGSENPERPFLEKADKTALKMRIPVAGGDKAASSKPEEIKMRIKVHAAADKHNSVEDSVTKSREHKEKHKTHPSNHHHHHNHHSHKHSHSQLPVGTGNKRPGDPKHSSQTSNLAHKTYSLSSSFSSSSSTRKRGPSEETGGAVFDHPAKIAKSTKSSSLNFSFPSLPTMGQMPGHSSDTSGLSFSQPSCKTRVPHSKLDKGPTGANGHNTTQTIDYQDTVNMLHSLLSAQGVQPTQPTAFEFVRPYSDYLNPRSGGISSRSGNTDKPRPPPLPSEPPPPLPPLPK
Sequence of CDK9/cyclin T1 (P50750 whole entry): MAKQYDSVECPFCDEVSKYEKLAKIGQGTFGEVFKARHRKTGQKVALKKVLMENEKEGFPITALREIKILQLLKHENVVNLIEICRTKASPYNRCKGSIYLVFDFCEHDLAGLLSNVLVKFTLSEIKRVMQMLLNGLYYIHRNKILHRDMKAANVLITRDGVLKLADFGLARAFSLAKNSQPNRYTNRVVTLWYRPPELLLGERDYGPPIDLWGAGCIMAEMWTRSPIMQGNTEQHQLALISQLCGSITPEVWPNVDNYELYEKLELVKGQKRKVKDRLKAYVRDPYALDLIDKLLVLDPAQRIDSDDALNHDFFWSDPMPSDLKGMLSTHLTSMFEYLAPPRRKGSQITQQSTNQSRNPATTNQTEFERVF
How it was run: (§2)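 Compounds at fixed 5 μM; 10–50 ng kinase, substrate and NP-40/BSA per supplementary table, 10 μL at 30 °C for 10 min in low-binding tubes. Reactions spotted on filter, dried, scintillation counted. Mean ± SD of two independent experiments.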

Influenza A virus [6] = experiment: as §1, with “virus (A/parrot/Ulster/73(H7N1))” for “Puerto Rico/8/34/H1N1”; format: functional, organism-based
[7] = Selectivity index, ratio of CC50 for human Caco-2 cells infected with SARS-COV-2 to IC50 of SARS-COV 2 infected in human Caco-2 cells; format: toxicity, cell-based; details: read-out: Selectivity Index
[8] = Toxicity in human A549 cells assessed as effect on host cell membrane; format: cell-based
Influenza A virus [9] = experiment: Antiviral activity against Influenza A Puerto Rico/8/34/H1N1 infected in MDCK cells assessed as inhibition of viral replication measured in supernatants of infected cells after 24 hrs by hemagglutination assay; format: functional, organism-based; details: A/Puerto Rico/8/1934(H1N1)
Influenza A virus [10] = experiment: Antiviral activity against Influenza A Puerto Rico/8/34/H1N1 infected in human A549 cells assessed as reduction in viral protein expression at 20 uM treated for 1 hr during viral adsorption followed by staining with anti-Flu antibody observed at 24 hrs post infection by In-cell western assay; format: functional, organism-based; details: A/Puerto Rico/8/1934(H1N1)
[11] = Selectivity index, ratio of CC50 for MDCK cells to IC50 for Influenza A Puerto Rico/8/34/H1N1 infected in MDCK cells; format: toxicity, cell-based; details: dog, read-out: Selectivity Index
How it was run: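 MDCK or A549 cells (2.5 × 10⁵/well) infected with A/Puerto Rico/8/34 H1N1 for 1 h at 37 °C, then washed. Compound (0.5–20 μM) added in 2% FBS medium for 24 h, with DMSO final ≤0.2%. Virus in supernatants read by hemagglutination. CC₅₀ by MTT (2 × 10⁴ cells/well, same concentrations, 24 h, absorbance 570 nm). SI = CC₅₀/IC₅₀.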

[12] = Stability of the compound in presence of 40 mM H2O2 in ethanol measured after 6 days; format: physicochemical; details: 144 h; time 6 day
Calu-3 = experiment: Cytotoxicity against human Calu-3 cells infected with SARS-COV-2 by celltiter-glo luminescent cell viability assay; format: cell-based; details: calu-3
How it was run: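 Compound-exposed cells assessed by CellTiter-Glo luminescence versus DMSO control; CC50 from dose-response.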

[13] = molecular target: Src (Proto-oncogene tyrosine-protein kinase Src) (Homo sapiens, UniProt P12931); experiment: Inhibition of human recombinant N terminal His6 tagged full length Src assessed as residual activity at 5 uM using KVEKIGEGTYGVVYK as a substrate in the presence of NP-40 incubated for 10 mins by scintillation counting analysis relative to control; details: probe KVEKIGEGTYGVVYK, read-out: Activity; how it was run: as §2
Sequence of Src (Proto-oncogene tyrosine-protein kinase Src) (P12931 2-536 limits assumed): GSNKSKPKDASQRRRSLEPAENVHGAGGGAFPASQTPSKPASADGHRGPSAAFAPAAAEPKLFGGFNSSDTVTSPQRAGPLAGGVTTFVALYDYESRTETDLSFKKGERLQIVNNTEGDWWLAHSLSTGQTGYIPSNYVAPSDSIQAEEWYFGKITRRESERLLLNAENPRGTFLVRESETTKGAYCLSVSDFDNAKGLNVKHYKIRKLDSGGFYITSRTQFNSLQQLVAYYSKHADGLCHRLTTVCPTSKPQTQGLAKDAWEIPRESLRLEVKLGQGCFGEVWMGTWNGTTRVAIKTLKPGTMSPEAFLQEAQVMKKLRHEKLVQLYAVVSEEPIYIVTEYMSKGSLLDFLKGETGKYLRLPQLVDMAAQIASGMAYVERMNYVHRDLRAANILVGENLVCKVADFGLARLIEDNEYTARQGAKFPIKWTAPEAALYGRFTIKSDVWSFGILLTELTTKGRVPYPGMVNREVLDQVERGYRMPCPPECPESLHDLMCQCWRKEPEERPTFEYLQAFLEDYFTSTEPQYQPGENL

[14] = molecular target: PIK3CA (Phosphatidylinositol 4,5-bisphosphate 3-kinase catalytic subunit alpha isoform) (Homo sapiens, UniProt P42336); experiment: Inhibition of human full length PIK3CA assessed as residual activity at 5 uM using PI:PS (1:3) as a substrate incubated for 10 mins by scintillation counting analysis relative to control; details: full length PIK3CA enzyme, probe PI:PS (1:3), read-out: Activity
Sequence of PIK3CA (Phosphatidylinositol 4,5-bisphosphate 3-kinase catalytic subunit alpha isoform) (P42336 whole entry, canonical isoform): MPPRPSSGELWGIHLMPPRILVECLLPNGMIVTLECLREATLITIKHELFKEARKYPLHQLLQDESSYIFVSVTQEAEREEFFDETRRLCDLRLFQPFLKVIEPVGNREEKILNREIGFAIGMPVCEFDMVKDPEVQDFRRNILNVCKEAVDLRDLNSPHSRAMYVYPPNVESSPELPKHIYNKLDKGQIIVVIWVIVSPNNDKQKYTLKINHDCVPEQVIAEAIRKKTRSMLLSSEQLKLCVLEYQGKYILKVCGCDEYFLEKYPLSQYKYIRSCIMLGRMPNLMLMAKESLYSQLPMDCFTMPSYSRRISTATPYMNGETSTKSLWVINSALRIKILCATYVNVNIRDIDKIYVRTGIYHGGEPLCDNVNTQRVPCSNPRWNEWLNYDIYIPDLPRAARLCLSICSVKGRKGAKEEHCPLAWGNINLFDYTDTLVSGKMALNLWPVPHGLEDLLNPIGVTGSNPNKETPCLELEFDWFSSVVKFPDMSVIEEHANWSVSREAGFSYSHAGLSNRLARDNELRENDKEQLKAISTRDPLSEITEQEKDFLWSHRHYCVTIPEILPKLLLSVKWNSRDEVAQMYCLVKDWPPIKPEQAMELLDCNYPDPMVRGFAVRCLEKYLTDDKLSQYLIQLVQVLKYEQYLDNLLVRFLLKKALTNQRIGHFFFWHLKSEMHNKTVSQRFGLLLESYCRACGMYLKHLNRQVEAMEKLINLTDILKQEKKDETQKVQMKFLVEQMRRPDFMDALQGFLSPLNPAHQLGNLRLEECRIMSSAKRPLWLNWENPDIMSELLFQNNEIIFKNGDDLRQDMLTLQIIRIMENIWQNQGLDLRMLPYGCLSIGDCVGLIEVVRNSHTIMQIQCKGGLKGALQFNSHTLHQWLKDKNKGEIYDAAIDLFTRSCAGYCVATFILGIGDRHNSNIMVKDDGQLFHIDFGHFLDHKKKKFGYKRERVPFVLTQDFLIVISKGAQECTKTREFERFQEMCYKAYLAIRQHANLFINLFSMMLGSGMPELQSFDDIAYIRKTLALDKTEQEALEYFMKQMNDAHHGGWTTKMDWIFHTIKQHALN
How it was run: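 Radiometric kinase reaction with 10–50 ng enzyme and compound fixed at 5 μM, 10 μL at 30 °C for 10 min. Reactions spotted on filter and counted by scintillation. Residual activity is the mean ± SD of two independent experiments.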

Influenza A virus [15] = experiment: Antiviral activity against Influenza A/California/04/2009H1N1 infected in human A549 cells assessed as reduction in viral protein expression at 20 uM treated for 24 hr post viral adsorption followed by staining with anti-Flu antibody observed at 24 hrs post infection by In-cell western assay; format: functional, organism-based
Influenza A virus [16] = experiment: Antiviral activity against Influenza A virus (A/parrot/Ulster/73(H7N1)) infected in human A549 cells assessed as reduction in viral protein expression at 20 uM treated for 2 to 6 hrs post infection and measured following infection of MDCK cells with supernatant for 24 hrs by time-of-addition assay; format: functional, organism-based; details: time 2-6 hrs
SARS-CoV-2 [17] = experiment: Antiviral activity against SARS-COV 2 infected in human Caco-2 cells assessed as inhibition of viral replication at MOI of 0.01 and incubated after 2 hrs post infection for 48 hrs by immunodetection assay; format: functional, organism-based; details: Severe acute respiratory syndrome coronavirus 2, Caco-2
Influenza A virus [18] = experiment: Antiviral activity against Influenza A Puerto Rico/8/34/H1N1 infected in human A549 cells assessed as reduction in viral protein expression at 20 uM pretreated for 2 hrs followed by staining with anti-Flu antibody observed at 24 hrs post infection by In-cell western assay; format: functional, organism-based; details: A/Puerto Rico/8/1934(H1N1)
[19] = Inhibition of Dengue virus 2 […] RNA dependent RNA polymerase incubated for 10 mins by picogreen staining based fluorescent analysis (Rvb= 0.27+/-0.03 uM); set-up: species or system dengue virus type 2
Influenza A virus [20] = experiment: Antiviral activity against Influenza A/California/04/2009H1N1 infected in human A549 cells assessed as reduction in viral protein expression at 20 uM treated for 1 hr during viral adsorption followed by staining with anti-Flu antibody observed at 24 hrs post infection by In-cell western assay; format: functional, organism-based

FC(F)(F)c1cccc(Nc2nc(NCCOc3ccccc3)nc3[nH]cnc23)c1
Activity (Influenza A virus [1]): Active
IC50 [2]: 12.8 µM
Activity (Influenza A virus [3]): Active
inhibition at 0.8 µM (SARS-CoV-2 [4]): 83.5%
inhibition (Influenza A virus [5]): inactive
activity at 10 min, 5 µM (CDK9/cyclin T1): > 98%
Activity (Influenza A virus [6]): Active
selectivity ratio [7]: 14
Activity [8]: Toxic
IC50 (Influenza A virus [9]): 5.3 µM
Activity (Influenza A virus [10]): Active
selectivity ratio [11]: 14.5
Stabilty [12]: Unstable
CC50 (Calu-3): 120 µM
activity at 10 min, 5 µM [13]: 47%
activity at 10 min, 5 µM [14]: 66%
Activity (Influenza A virus [15]): Active
Activity (Influenza A virus [16]): Active
IC50 (SARS-CoV-2 [17]): 5.9 µM
Activity (Influenza A virus [18]): Active
IC50 [19]: 20.8 µM
Activity (Influenza A virus [20]): Active
